In data set [1] the target is T1, Disintegrin and metalloproteinase domain-containing protein 17 (Homo sapiens, UniProt P78536). Put plainly: Binding affinity to recombinant TACE.
Data set [2] deals with T1, Disintegrin and metalloproteinase domain-containing protein 17. The experiment in a line: Inhibition of LPS/interferon gamma-stimulated TNFalpha release from HPBMC. The data set is classed as functional.
A short description of data set [3]: Clearance in rat at 1 mg/kg, iv and 3 mg/kg, po. The data set is classed as ADME, organism-based. Conditions: in vivo. In short, it runs like this:
(§1)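 Conscious, permanently cannulated rats (n = 4) were dosed with a five-compound cassette or a single compound. Dosing was 1 mg/kg iv into the femoral vein (30% N-methyl-2-pyrrolidone in PEG 200) and 3 mg/kg po by gavage (3% ethanol in corn oil), in the same animals with a 48 h washout. Femoral-artery plasma was sampled for 24 h (iv) or 7 h (po), acetonitrile-precipitated and analysed by HPLC/MS.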

The next data set has as its target T2, Interstitial collagenase (Homo sapiens, UniProt P03956).
T2 sequence (P03956 whole entry): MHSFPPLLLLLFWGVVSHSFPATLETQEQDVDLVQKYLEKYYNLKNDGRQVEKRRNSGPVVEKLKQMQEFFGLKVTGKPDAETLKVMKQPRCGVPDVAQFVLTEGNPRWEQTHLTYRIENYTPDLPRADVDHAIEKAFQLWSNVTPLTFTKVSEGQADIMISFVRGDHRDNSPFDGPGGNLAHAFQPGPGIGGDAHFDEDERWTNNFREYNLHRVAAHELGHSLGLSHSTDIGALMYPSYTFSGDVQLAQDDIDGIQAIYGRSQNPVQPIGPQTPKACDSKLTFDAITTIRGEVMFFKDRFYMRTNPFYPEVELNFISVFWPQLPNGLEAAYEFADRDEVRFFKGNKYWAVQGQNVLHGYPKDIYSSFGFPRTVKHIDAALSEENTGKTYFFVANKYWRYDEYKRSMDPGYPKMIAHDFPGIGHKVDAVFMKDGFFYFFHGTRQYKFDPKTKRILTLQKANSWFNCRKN
Put plainly: Binding affinity to recombinant MMP1.

Data set [4] is described as follows: Volume of distribution in rat at 1 mg/kg, iv and 3 mg/kg, po. Conditions: in vivo, read-out: Vdss. The data set is classed as ADME, organism-based. In short, it runs like this: as §1
A further data set addresses Collagenase 3 (Homo sapiens, UniProt P45452). The experiment in a line: Binding affinity to recombinant MMP13.
For the next data set, the system named is Rattus norvegicus. Put plainly: Cmax in rat at 3 mg/kg, po normalized to 1 mg/kg. The data set is classed as ADME, organism-based. On the set-up: dose 3 mg/kg, route oral. To be noted: in vivo. The method, boiled down: as §1
The nature of data set [5]: Oral bioavailability in rat at 1 mg/kg, iv and 3 mg/kg, po. To be noted: in vivo. The data set is classed as ADME, organism-based. The method, boiled down:
as §1

Another data set has as its target Stromelysin-1 (Homo sapiens, UniProt P08254). Put plainly: Binding affinity to recombinant MMP3. In short, it runs like this:
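Recombinant enzyme activity measured by a fluorimetric assay.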

A word on the Ki: it is the equilibrium dissociation constant of an inhibitor or competing ligand from its target. The IC50 is the concentration that inhibits the measured activity by half. As a reminder, the Cmax is the maximum level reached in the sampled fluid or tissue. As a reminder, the bioavailability is dose-corrected exposure relative to a reference, in per cent.

Where only a bound is given, the exact number is not on record here.

T1 sequence (P78536 whole entry, the tested form may be a part): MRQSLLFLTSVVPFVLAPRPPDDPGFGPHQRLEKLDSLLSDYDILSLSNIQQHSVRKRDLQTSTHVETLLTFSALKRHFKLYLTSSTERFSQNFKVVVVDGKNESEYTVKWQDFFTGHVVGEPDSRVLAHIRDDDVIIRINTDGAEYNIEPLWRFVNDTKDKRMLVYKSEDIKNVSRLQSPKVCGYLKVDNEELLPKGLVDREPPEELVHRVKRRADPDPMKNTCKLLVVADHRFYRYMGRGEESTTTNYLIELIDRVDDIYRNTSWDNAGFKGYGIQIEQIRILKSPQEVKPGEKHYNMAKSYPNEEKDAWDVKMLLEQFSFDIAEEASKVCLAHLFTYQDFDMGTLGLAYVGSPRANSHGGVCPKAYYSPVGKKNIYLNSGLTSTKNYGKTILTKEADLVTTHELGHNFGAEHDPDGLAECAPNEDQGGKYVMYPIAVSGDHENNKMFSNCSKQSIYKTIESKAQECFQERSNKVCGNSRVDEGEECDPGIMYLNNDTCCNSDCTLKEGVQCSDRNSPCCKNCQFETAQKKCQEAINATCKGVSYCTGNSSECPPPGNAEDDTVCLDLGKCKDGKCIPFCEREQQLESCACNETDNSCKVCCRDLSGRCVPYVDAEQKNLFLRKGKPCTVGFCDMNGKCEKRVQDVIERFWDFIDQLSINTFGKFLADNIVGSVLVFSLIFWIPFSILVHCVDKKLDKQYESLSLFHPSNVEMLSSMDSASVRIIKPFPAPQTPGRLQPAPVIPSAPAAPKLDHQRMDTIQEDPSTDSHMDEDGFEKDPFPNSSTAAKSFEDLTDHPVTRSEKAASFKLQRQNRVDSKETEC
Chain of Stromelysin-1 (P08254 whole entry): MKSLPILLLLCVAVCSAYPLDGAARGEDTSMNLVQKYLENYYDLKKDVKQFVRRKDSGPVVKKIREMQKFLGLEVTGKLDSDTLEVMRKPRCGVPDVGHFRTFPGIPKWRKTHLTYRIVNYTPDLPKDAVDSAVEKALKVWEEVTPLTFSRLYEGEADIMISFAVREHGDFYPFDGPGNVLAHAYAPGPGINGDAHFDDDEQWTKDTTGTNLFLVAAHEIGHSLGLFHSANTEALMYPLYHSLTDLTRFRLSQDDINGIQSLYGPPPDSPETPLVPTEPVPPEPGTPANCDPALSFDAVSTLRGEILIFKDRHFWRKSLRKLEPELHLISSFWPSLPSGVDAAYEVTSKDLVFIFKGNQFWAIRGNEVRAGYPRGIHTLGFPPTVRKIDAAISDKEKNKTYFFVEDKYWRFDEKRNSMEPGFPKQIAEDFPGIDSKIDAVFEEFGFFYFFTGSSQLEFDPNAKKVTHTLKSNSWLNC

With `CN1C(=O)N(C[C@H](C(=O)NO)[C@@H](CC2CCCC2)C(=O)N2CCCCC2)C(=O)C1(C)C`, the Ki in data set [1] worked out at 230 nM. This molecule yielded an IC50 in data set [2] of over 10000 nM.

In the case of `CNC(=O)[C@@H]1CCCCN1C(=O)[C@H](c1ccc(OC)cc1)[C@H](CO)C(=O)NO`, in [3], the clearance came out at 23.2 mL/min/kg. The Ki on Interstitial collagenase came to 23 nM; at Collagenase 3, 10 nM; in data set [1], 8 nM. Also, the Vd in [4] is 1.06 L/kg. In data set [2], the IC50 was over 10000 nM. The Cmax in the data set with Rattus norvegicus is 38.1 nM. The same molecule displayed a bioavailability in data set [5] of 8.4%.

In data set [3], `CNC(=O)[C@@H](NC(=O)C(c1ccc(OC)cc1)C(CO)C(=O)NO)C(C)(C)C` (single isomer, unassigned) yielded a clearance of 10 mL/min/kg. For the same molecule, the Ki on Interstitial collagenase worked out at 1 nM; at Collagenase 3, 0.5 nM. For the same molecule, the Vd in data set [4] amounted to 0.34 L/kg. In [2], this molecule returned an IC50 of 48 nM. This molecule displayed a Cmax with Rattus norvegicus of 42.7 nM. For the same molecule, the bioavailability in data set [5] amounted to 3.2%.

In data set [3], `CC[C@H](C(=O)NO)[C@H](C(=O)N1CCCC[C@H]1C(=O)NC)c1ccc(Cl)cc1` yielded a clearance of 28.1 mL/min/kg. Also, the inhibition constant (Ki) turned out to be 0.7 nM on Interstitial collagenase, 2 nM on Collagenase 3 and 5 nM in data set [1]. Moreover, the Vd in data set [4] came to 16.7 L/kg. The concentration for half-maximal inhibition (IC50) in [2] was determined as 316 nM. In the data set with Rattus norvegicus, this molecule registered a Cmax of 388.6 nM. In data set [5], this molecule had a bioavailability of 47.1%.

As for `CNC(=O)[C@@H](NC(=O)[C@H](c1ccc(OC)cc1)[C@H](CN1C(=O)N(C)C(C)(C)C1=O)C(=O)NO)C(C)(C)C`, the Ki at Stromelysin-1 came out at 12 nM; at Interstitial collagenase, 0.7 nM; at Collagenase 3 it was 3 nM; in data set [1], 57 nM. Moreover, 484 nM corresponded to half-maximal inhibition in data set [2] (IC50).

`COc1ccc([C@@H](C(=O)N2CCCCC2)[C@H](CN2C(=O)N(C)C(C)(C)C2=O)C(=O)NO)cc1`: the Ki at Stromelysin-1 came to 187 nM; on Interstitial collagenase, 83 nM; at Collagenase 3, 19 nM; in [1], 321 nM. For the same molecule, in [2], the IC50 is over 10000 nM.

In the case of `CC[C@H](C(=O)NO)[C@H](C(=O)N1CCCC[C@H]1C(=O)NC)c1ccc(OC)cc1`, the Ki at Stromelysin-1 came to 11 nM; at Interstitial collagenase it was 25 nM; at Collagenase 3, 7 nM; in data set [1], 8 nM. The IC50 in data set [2] was 836 nM.

On to `COc1ccc([C@@H](C(=O)N2CCCCC2)[C@H](CO)C(=O)NO)cc1`, for which the Ki was 300 nM on Stromelysin-1, 213 nM at Interstitial collagenase, 55 nM on Collagenase 3 and 66 nM in data set [1]. Also, the IC50 in [2] was over 10000 nM.

Values taken from ChEMBL document CHEMBL1147690, “A cassette-dosing approach for improvement of oral bioavailability of dual TACE/MMP inhibitors” (Bioorg Med Chem Lett, 2006).
